{"source": "paper PMC2736347", "about": "(The Journal of organic chemistry, 2009)", "key": {"SIRT2 [1]": {"biological_target": "T1, SIRT2 (Homo sapiens, UniProt Q8IXJ6)", "T1 sequence (Q8IXJ6 1-389)": "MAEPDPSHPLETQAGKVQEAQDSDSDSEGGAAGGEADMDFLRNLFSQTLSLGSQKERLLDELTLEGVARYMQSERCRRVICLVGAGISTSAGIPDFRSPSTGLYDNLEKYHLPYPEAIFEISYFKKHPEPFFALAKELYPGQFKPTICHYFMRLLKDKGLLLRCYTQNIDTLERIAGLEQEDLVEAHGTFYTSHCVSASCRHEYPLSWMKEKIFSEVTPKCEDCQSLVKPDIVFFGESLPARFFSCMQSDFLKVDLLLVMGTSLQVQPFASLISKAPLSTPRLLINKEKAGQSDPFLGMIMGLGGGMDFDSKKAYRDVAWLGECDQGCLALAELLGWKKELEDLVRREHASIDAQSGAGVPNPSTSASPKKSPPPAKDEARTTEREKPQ", "conditions": "read-out: IC50 (SIRT2), reported; cited from earlier work"}, "Candida albicans": {"test_system": "Candida albicans", "conditions": "100 µg/disk; cited from earlier work"}, "Artemia salina": {"test_system": "Artemia salina", "conditions": "cited from earlier work"}, "Biomphalaria glabrata": {"test_system": "Biomphalaria glabrata", "conditions": "cited from earlier work"}, "SIRT2 [2]": {"biological_target": "T1, SIRT2", "assay": "Initial SIRT2 inhibitory assay", "assay_type": "biochemical", "in_short": "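Reactions contained 50 µM fluor de Lys substrate, 270 nM SIRT2 and 1 mM NAD, with or without test compound, in Buffer A (25 mM Tris-HCl pH 8.0, 137 mM NaCl, 2.7 mM KCl, 1 mM MgCl2). Blanks lacked NAD. After 2 h at 37°, reactions were stopped with 2.7 mg/mL trypsin in Buffer A and developed for 20 min. Fluorescence was read at ex 360/em 460 nm.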"}, "sodium channels": {"test_system": "sodium channels", "assay": "Sodium channel blocking assay in neuro-2a cells", "assay_type": "cell-based, mouse"}, "[3]": {"test_system": "NCI-H460 lung tumor cells", "assay": "Cytotoxicity assay", "assay_type": "cell-based", "conditions": "human lung H-460", "in_short": "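NCI-H460 cells were seeded at 6000 cells/well in 96-well plates and dosed 24 h later. The test compound was dissolved in DMSO and diluted into medium without fetal bovine serum, with DMSO below 0.5% final. Viability was read by MTT reduction.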"}, "SIRT1": {"biological_target": "T2, SIRT1 (Homo sapiens, UniProt Q96EB6)", "T2 sequence (Q96EB6 1-747)": "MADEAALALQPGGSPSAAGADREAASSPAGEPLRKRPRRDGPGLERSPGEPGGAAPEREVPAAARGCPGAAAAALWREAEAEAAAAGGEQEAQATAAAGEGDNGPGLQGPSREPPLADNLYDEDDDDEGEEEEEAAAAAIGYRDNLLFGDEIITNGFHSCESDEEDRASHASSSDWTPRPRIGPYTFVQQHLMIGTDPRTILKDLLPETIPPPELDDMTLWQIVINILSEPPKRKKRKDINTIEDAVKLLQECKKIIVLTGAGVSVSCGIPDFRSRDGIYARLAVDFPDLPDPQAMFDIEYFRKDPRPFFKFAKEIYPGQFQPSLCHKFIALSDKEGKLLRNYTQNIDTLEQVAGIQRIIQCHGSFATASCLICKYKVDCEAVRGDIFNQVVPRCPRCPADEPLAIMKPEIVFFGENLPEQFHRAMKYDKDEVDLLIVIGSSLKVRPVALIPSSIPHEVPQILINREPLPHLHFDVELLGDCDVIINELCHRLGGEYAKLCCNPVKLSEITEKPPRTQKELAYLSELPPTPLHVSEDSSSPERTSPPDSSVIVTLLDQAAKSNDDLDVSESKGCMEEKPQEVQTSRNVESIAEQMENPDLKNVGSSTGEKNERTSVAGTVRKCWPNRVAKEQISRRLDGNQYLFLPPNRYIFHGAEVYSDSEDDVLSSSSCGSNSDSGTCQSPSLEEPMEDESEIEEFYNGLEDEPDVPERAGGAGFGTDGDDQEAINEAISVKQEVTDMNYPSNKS", "assay": "Secondary SIRT1 inhibitory assay", "assay_type": "biochemical", "conditions": "read-out: SIRT1 IC50 ± SE; second assay system"}, "SIRT2 [4]": {"biological_target": "T1, SIRT2", "assay": "Secondary SIRT2 inhibitory assay", "assay_type": "biochemical", "conditions": "second assay system; for IC50: read-out: SIRT2 IC50 ± SE"}}, "note": "Entries after “also recorded” stand apart in the source; their conditions may differ. Like-named read-outs stand apart in the source and are kept apart here."}
{"molecule": "O=c1oc2ccccc2c2oc3cc(O)c(O)cc3c12", "note": "[8,9-dihydroxybenzo-[4,5]furo[3,2-c]chromen-6-one]", "values": [{"measurement": "IC50", "setting": "SIRT2 [1]", "value": 45, "unit": "µM"}]}
{"molecule": "CCCCCCCCCCC[C@]1(CO)CCCC(=O)O1", "note": "[Compound 1, Tanikolide]", "values": [{"measurement": "diameter zone inhibition", "setting": "Candida albicans", "value": 13, "unit": "mm"}, {"measurement": "LC50 brine shrimp", "setting": "Artemia salina", "value": 3.6, "unit": "µg/mL"}, {"measurement": "LC50 snail", "setting": "Biomphalaria glabrata", "value": 9.0, "unit": "µg/mL"}]}
{"molecule": "CCCCCCCCCCCC(O)(CO)CCCC(=O)O", "note": "(stereo not shown) [Compound 2, Tanikolide seco acid]", "values": [{"measurement": "SIRT2 inhibitory activity", "setting": "SIRT2 [2]; highest concentration tested 50 µM", "value": "inactive"}, {"measurement": "sodium channel blocking activity", "setting": "sodium channels; highest concentration tested 10 µM", "value": "inactive"}, {"measurement": "cytotoxicity to H-460 cell line", "setting": "[3]; at 9.9 µM", "value": "moderately toxic; also recorded: moderate cytotoxicity"}]}
{"molecule": "(5R, 5’R)-tanikolide dimer [Compound 3]", "values": [{"measurement": "IC50", "setting": "SIRT2 [2]; read-out: IC50 against SIRT2, initial assay format", "value": 0.176, "unit": "µM"}, {"measurement": "IC50", "setting": "SIRT1", "value": "36.4 ± 8.1", "unit": "µM"}, {"measurement": "IC50", "setting": "SIRT2 [4]; listed as 5", "value": "3.3 ± 0.2", "unit": "µM"}, {"measurement": "fold more potent to the SIRT2 isoform than to SIRT1", "setting": "SIRT2 [4]", "value": "approximately 10 fold"}, {"measurement": "inhibition in sodium channel blocking assay", "setting": "sodium channels; at 5.2 µM", "value": 54, "unit": "%"}, {"measurement": "cytotoxicity to H-460 cell line", "setting": "[3]; at 10 µM", "value": "did not have any activity"}]}
{"molecule": "(5R, 5’S)-tanikolide dimer [Compound 4]", "values": [{"measurement": "IC50", "setting": "SIRT1", "value": "28.8 ± 4.3", "unit": "µM"}, {"measurement": "IC50", "setting": "SIRT2 [4]", "value": "2.4 ± 0.2", "unit": "µM"}, {"measurement": "fold more potent to the SIRT2 isoform than to SIRT1", "setting": "SIRT2 [4]", "value": "approximately 10 fold"}]}
{"molecule": "(5S, 5’S)-tanikolide dimer [ent-5]", "values": [{"measurement": "IC50", "setting": "SIRT1", "value": "34.5 ± 3.5", "unit": "µM"}, {"measurement": "IC50", "setting": "SIRT2 [4]", "value": "3.1 ± 0.3", "unit": "µM"}, {"measurement": "fold more potent to the SIRT2 isoform than to SIRT1", "setting": "SIRT2 [4]", "value": "approximately 10 fold"}]}
